Bioassay records: PubChem, Broad Institute
Most compounds without a hit are left out; they make up all but 1.3% or so of the library.
S100A4 MyoIIA: inhibitors of S100A4-myosin IIA peptide binding, primary screen, biochemical, fluorescence polarization, TAMRA-MyoIIA peptide; 0.14% of 360,000 active; AID 652163, 2013; inhibition, % at 10.7 µM;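 active = mean inhibition of at least 70% across replicates, with every replicate also reaching that level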
Target sequence (P26447 whole entry, looked up): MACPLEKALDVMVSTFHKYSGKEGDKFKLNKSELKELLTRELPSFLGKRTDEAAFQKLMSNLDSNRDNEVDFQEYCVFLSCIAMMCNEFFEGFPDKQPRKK
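Compound dosing: one dose per compound; test system: human S100A4 monomer with TAMRA-labelled myosin IIA peptide; probe or stimulus: TAMRA-labelled myosin IIA heavy-chain peptide probe, 5 nM; medium: HEPES buffer with Ca2+, pH 7.2; schedule: 5 min incubation before reading; benchmarks: neutral control DMSO, positive control TFP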
GSIS activator: GLuc luminescence reporter in INS-1E cells, primary screen for activators of glucose-dependent secretion of insulin. INS-1E GLuc reporter insulin secretion, 2-3 h. activation, % at 16.6 µM. 0.61% of 370,000 active. AID 743287, 2014;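 active = lowest replicate activation of at least 40%, so every replicate reaches that level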;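 note: 0% = median of neutral control wells and 100% = median of IBMX positive control wells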
RAD52 inh: RAD52 DNA annealing inhibitors, primary screen, biochemical, FRET, single point, set 2 | DNA repair protein RAD52 homolog (Homo sapiens), P43351 | recombinant RAD52 DNA annealing, FRET fluorescence | 0.46% of 360,000 active | AID 651710, 2012 | inhibition, % at 18.7 µM;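 active = every replicate showing at least 50% inhibition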
Target sequence (P43351 whole entry, looked up): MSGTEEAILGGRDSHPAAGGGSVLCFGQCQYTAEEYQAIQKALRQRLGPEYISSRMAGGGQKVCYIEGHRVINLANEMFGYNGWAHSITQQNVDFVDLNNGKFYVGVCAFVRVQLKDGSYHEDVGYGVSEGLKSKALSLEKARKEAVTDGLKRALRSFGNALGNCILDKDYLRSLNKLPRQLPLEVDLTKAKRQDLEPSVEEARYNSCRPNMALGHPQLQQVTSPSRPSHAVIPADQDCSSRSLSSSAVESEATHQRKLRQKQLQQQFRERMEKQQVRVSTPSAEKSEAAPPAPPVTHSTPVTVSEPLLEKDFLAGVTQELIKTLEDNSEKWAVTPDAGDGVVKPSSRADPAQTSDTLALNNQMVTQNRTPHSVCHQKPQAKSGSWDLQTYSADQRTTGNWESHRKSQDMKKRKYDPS
RAD54 branch: inhibitors of human RAD54 branch migration, primary screen, biochemical, fluorescence, single point; RAD54 Holliday junction branch migration, FAM/BHQ fluorescence; inhibition, % at 10.4 µM; 0.14% of 360,000 active;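 active = mean normalized replicate activity at least 40 and at least half of replicates scoring 40 or more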;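 note: 0% = median of neutral control wells and 100% = median of positive control wells; inhibitors cause a drop in the FAM fluorescence signal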
AF4-AF9 inh: inhibitors of AF4 peptide binding to AF9, primary screen, biochemical, AlphaScreen, biotin-AF4 peptide, FLAG-AF9, single point | Protein AF-9 (Homo sapiens), P42568 | 0.47% of 350,000 active | inhibition, % at 10 µM;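 active = every replicate reaching a set inhibition limit, whatever the replicate mean, cut at about 25% in these data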;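 note: 0% = plate neutral control median and 100% = total signal loss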
The depositor's hits bear a star; i = inactive; ? = inconclusive; / = no result shown.

SMILES	S100A4 MyoIIA	GSIS activator	RAD52 inh	RAD54 branch	AF4-AF9 inh
CC(C)NC(=O)NCC[C@@H]1CC[C@@H](NS(=O)(=O)c2ccc(Oc3ccccc3)cc2)[C@H](CO)O1	-5	-6	3	1	8
C[C@H](CO)N1C[C@H](C)[C@H](CN(C)C(=O)Nc2ccc(F)cc2)OCCCC[C@H](C)Oc2ccc(NS(=O)(=O)c3cn(C)cn3)cc2C1=O	-2	-7	12	6	6
CC(C)CC#Cc1ccc([C@@H]2[C@@H](CO)N3C(=O)CN(C(=O)c4ccccn4)C[C@H]23)cc1	-5	-9	-112	/	2
COc1ccc(C(=O)OCC(=O)NC2CCCC2)cc1OC	-2	10	-12	4	-2
C[C@@H]1CN([C@H](C)CO)C(=O)c2cc(NS(C)(=O)=O)ccc2O[C@@H]1CN(C)Cc1ccncc1	4	15	5	0	0
COc1cc(/C=N/N(C)S(=O)(=O)c2ccc(C)cc2)cc([N+](=O)[O-])c1O	0	11	-18	-16	31*
C[C@H](CO)N1C[C@H](C)[C@H](CN(C)Cc2ccc(-c3ccccc3)cc2)Oc2ccc(N(C)C)cc2CC1=O	5	-22	-8	-9	29*
Cc1c(Cc2ccccc2)sc(NC(=O)Cc2ccccc2)c1C(N)=O	1	10	-32	-8	/
O=C(Cc1ccc(Cl)cc1)NCCS(=O)(=O)N1CCN(c2ccccc2F)CC1	-1	-8	-4	-2	1
COc1cc(Cl)c(C)cc1NC(C)C(=O)Nc1cc(C(F)(F)F)ccc1N1CCOCC1 (centres undefined)	/	-4	/	/	/
CCOc1ccc2nc(NCCNC(=O)Nc3ccccc3)c(C#N)cc2c1	/	200*	/	11	/
CCOC(=O)c1c(-c2ccccc2)oc2cc(CN(C)C)c(O)c(CN(C)C)c12	-2	-15	-47	-3	36*
CN(C)C(=O)C[C@@H]1CC[C@H]2[C@@H](COC[C@H](O)CN2Cc2ccc(C(F)(F)F)cc2)O1	/	2	/	6	/
CCOc1ccc(CCNC(=O)CCNC(=O)c2ccco2)cc1OCC	0	92*	-3	3	0
CCCN(CC1CC1)c1cc2c(c3c1ccn3C)C1CCC2C1 (centres undefined)	-7	-13	6	10	48*
NC(N)=N/N=C/c1ccc(Cl)c(Cl)c1	-5	/	2	4	4
COC(=O)C[C@@H]1C=C[C@H](NC(=O)Cc2ccccn2)[C@@H](CO)O1	0	64*	-6	/	-2
O=S(=O)(c1ccc(F)cc1)N1CCCCN2[C@@H](CO)[C@H](c3ccc(-c4ccccc4F)cc3)[C@@H]2C1	2	/	59*	-6	0
O=C(N[C@@H]1CC[C@@H](CCNS(=O)(=O)c2ccc(F)cc2)O[C@@H]1CO)C1CC1	?	-12	-15	4	1
CN(C)CC#Cc1ccc([C@H]2[C@@H](CO)N3CCCCN(C(=O)Nc4ccccc4F)C[C@@H]23)cc1	19	-1	17	-3	2
O=C(C[C@@H]1CC[C@@H](NC(=O)CC2CC2)[C@H](CO)O1)NCc1ccc(Cl)cc1	135*	22	11	1	-13
C=C(C)C(=O)Nc1nnc(-c2cccs2)s1	/	118*	/	/	/
COc1ccc(C#Cc2ccc([C@@H]3[C@@H](CO)N4CCCCN(Cc5ccccc5F)C[C@H]34)cc2)cc1	-2	27	-4	27	29*
O=C(C[C@@H]1CC[C@@H]2[C@H](COC[C@H](O)CN2C(=O)Nc2ccc(Cl)cc2)O1)NCc1ccncn1	0	-5	-3	5	1
C[C@@H]1CN([C@H](C)CO)C(=O)c2c(c3ccccc3n2C)-c2ccccc2CO[C@H]1CN(C)S(=O)(=O)c1ccccc1	131*	-16	15	-2	1
SMILES	S100A4 MyoIIA	GSIS activator	RAD52 inh	RAD54 branch	AF4-AF9 inh
O=C(NCCNC(=O)c1cccc(O)c1)c1cccc(O)c1	-4	0	-7	2	1
COc1ccc(CNC(=O)c2nc(S(=O)(=O)Cc3ccccc3)ncc2Cl)cc1	-2	59*	-5	3	-3
CCC(=O)Nc1cc2c(cc1C(C)=O)OCCO2	/	/	/	1	/
CC=Cc1ccc2n(c1=O)C[C@H]1[C@H](CO)[C@@H](C(=O)NCC3CC3)N(Cc3ccncc3)[C@@H]21 (mixture of isomers)	1	8	-61	-5	-1
COc1ccc(N2CCN(S(=O)(=O)c3ccc(-c4cc(C)no4)s3)CC2)cc1	-5	86*	3	-1	-3
CC(C)C#Cc1cnc2c(c1)C(=O)N([C@@H](C)CO)C[C@H](C)[C@H](CN(C)Cc1cccc(F)c1)O2	4	-12	14	8	-2
O=C(COc1ccc2c(c1)OCO2)Nc1ccccc1F	5	-8	-3	3	-3
CC(=O)c1cccc(-c2cnc3c(NC=O)cc(-c4ccc(C(=O)N5CCOCC5)cc4)cn23)c1	-6	11	-34	7	-2
C[C@@H]1CN([C@@H](C)CO)C(=O)c2cccc(N(C)C)c2O[C@H]1CN(C)S(=O)(=O)c1ccc(F)cc1	-3	20	5	-6	-1
CCOc1ccc(/C=N/NC(=O)c2ccccc2Cl)cc1CN1CC2CC(C1)c1cccc(=O)n1C2 (centres undefined)	-8	-23	-3	2	/
CCOc1ccc2nc(NCCNC(=S)NCCCN(C)C)c(C#N)cc2c1	15	2	37	/	-7
CNC(=O)CSc1nc(-c2ccccc2)c(-c2ccccc2)[nH]1	/	/	/	-3	/
COc1cc(NCCCC(C)N)c2ncccc2c1 (centres undefined)	/	/	/	69*	/
COc1ccccc1CNC(=O)CCS(=O)(=O)Cc1ccc(C)cc1	-1	88*	-14	-10	1
Cc1nn(-c2ccccc2Cl)c(Cl)c1/C=C(\C#N)C(N)=O	0	64*	-3	/	1
CNC[C@H]1Oc2ccc(NC(=O)Nc3cccc4ccccc34)cc2C(=O)N([C@@H](C)CO)C[C@@H]1C	-6	8	-3	-14	1
COc1ccc2c3c(n(C)c2c1)[C@@H](CO)N(C(=O)CN(C)C)CC31CCN(S(C)(=O)=O)CC1	15	10	7	/	3
Cc1noc(C)c1S(=O)(=O)Nc1ccc2c(c1)CC(=O)N([C@H](C)CO)C[C@H](C)[C@@H](CN(C)C(=O)Nc1ccccc1)O2	2	0	-3	/	-2
CN(C)CC(=O)N1[C@H](CO)[C@@H](c2ccccc2)C12CN(C(=O)c1cccc(F)c1)C2	9	9	-13	/	-3
CC(C)CCN1CC(O)=C(c2nc(-c3ccc(Cl)cc3)cs2)C1=N	/	78*	/	-27	/
